Experimental data published in ChEMBL document CHEMBL4152188, “Design, synthesis and biological evaluation of C(4) substituted monobactams as antibacterial agents against multidrug-resistant Gram-negative bacteria” (Eur J Med Chem, 2018).
≈ marks a conversion by molar mass, not a printed value.

Legend:
Format in all cases: functional
[1] = system: Escherichia coli; assay: Antibacterial activity against extended-spectrum beta-lactamase producing Escherichia coli isolate 212648 after 18 hrs by CLSI broth microdilution method; conditions: isolate 212648, 18 h
[2] = system: Escherichia coli; assay: Selectivity index, ratio of MIC for against extended-spectrum beta-lactamase producing Escherichia coli isolate 208687 to MIC for extended-spectrum beta-lactamase producing Escherichia coli isolate 208687 in presence of BPL
[3] = system: Escherichia coli; assay: Antibacterial activity against Escherichia coli isolate 210737 after 18 hrs by CLSI broth microdilution method; conditions: isolate 210737, 18 h
[4] = system: Escherichia coli; assay: Antibacterial activity against extended-spectrum beta-lactamase producing Escherichia coli isolate 208687 after 18 hrs by CLSI broth microdilution method; conditions: isolate 208687, 18 h
[5] = system: Escherichia coli; assay: Antibacterial activity against extended-spectrum beta-lactamase producing Escherichia coli isolate 208687 after 18 hrs in presence of BPL by CLSI broth microdilution method; conditions: isolate 208687, 18 h
Summary of the method: (§1)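 CLSI broth microdilution against clinical isolates (ESBL E. coli, KPC-2 MDR K. pneumoniae, IMP-4 MDR P. aeruginosa; five per species). Iron limitation: Mueller-Hinton broth supplemented with 16 mg/liter 2,2'-bipyridyl to complex iron and induce iron uptake systems. Read-out: MIC.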

[6] = system: Escherichia coli; assay: Antibacterial activity against Escherichia coli isolate 210737 after 18 hrs in presence of BPL by CLSI broth microdilution method; conditions: isolate 210737, 18 h; summary of the method: as §1
[7] = system: Escherichia coli; assay: Selectivity index, ratio of MIC for against Escherichia coli isolate 210737 to MIC for Escherichia coli isolate 210737 in presence of BPL
[8] = system: Escherichia coli; assay: Antibacterial activity against extended-spectrum beta-lactamase producing Escherichia coli isolate 212648 after 18 hrs in presence of BPL by CLSI broth microdilution method; conditions: isolate 212648, 18 h; summary of the method: as §1
[9] = system: Escherichia coli; assay: Selectivity index, ratio of MIC for against extended-spectrum beta-lactamase producing Escherichia coli isolate 212648 to MIC for extended-spectrum beta-lactamase producing Escherichia coli isolate 212648 in presence of BPL
[10] = system: Escherichia coli; assay: Antibacterial activity against extended-spectrum beta-lactamase producing Escherichia coli isolate 209285 after 18 hrs by CLSI broth microdilution method; conditions: isolate 209285, 18 h
[11] = system: Escherichia coli; assay: Antibacterial activity against extended-spectrum beta-lactamase producing Escherichia coli isolate 209285 after 18 hrs in presence of BPL by CLSI broth microdilution method; conditions: isolate 209285, 18 h; summary of the method: as §1
[12] = system: Escherichia coli; assay: Selectivity index, ratio of MIC for against extended-spectrum beta-lactamase producing Escherichia coli isolate 209285 to MIC for extended-spectrum beta-lactamase producing Escherichia coli isolate 209285 in presence of BPL
[13] = system: Escherichia coli; assay: Antibacterial activity against extended-spectrum beta-lactamase producing Escherichia coli isolate 106342 after 18 hrs by CLSI broth microdilution method; conditions: isolate 106342, 18 h
[14] = system: Escherichia coli; assay: Antibacterial activity against extended-spectrum beta-lactamase producing Escherichia coli isolate 106342 after 18 hrs in presence of BPL by CLSI broth microdilution method; conditions: isolate 106342, 18 h; summary of the method: as §1
[15] = system: Escherichia coli; assay: Selectivity index, ratio of MIC for against extended-spectrum beta-lactamase producing Escherichia coli isolate 106342 to MIC for extended-spectrum beta-lactamase producing Escherichia coli isolate 106342 in presence of BPL
[16] = system: Klebsiella pneumoniae; assay: Antibacterial activity against KPC-2 producing Klebsiella pneumoniae isolate 212423 after 18 hrs by CLSI broth microdilution method; conditions: isolate 212423, 18 h
[17] = system: Klebsiella pneumoniae; assay: Antibacterial activity against KPC-2 producing Klebsiella pneumoniae isolate 212423 after 18 hrs in presence of BPL by CLSI broth microdilution method; conditions: isolate 212423, 18 h; summary of the method: as §1
[18] = system: Klebsiella pneumoniae; assay: Selectivity index, ratio of MIC for against KPC-2 producing Klebsiella pneumoniae isolate 212423 to MIC for against KPC-2 producing Klebsiella pneumoniae isolate 212423 in presence of BPL
[19] = system: Klebsiella pneumoniae; assay: Antibacterial activity against KPC-2 producing Klebsiella pneumoniae isolate 209632 after 18 hrs by CLSI broth microdilution method; conditions: isolate 209632, 18 h
[20] = system: Klebsiella pneumoniae; assay: Antibacterial activity against KPC-2 producing Klebsiella pneumoniae isolate 209632 after 18 hrs in presence of BPL by CLSI broth microdilution method; conditions: isolate 209632, 18 h; summary of the method: as §1
[21] = system: Klebsiella pneumoniae; assay: Selectivity index, ratio of MIC for against KPC-2 producing Klebsiella pneumoniae isolate 209632 to MIC for against KPC-2 producing Klebsiella pneumoniae isolate 209632 in presence of BPL
[22] = system: Klebsiella pneumoniae; assay: Antibacterial activity against KPC-2 producing Klebsiella pneumoniae isolate 209735 after 18 hrs by CLSI broth microdilution method; conditions: isolate 209735, 18 h
[23] = system: Klebsiella pneumoniae; assay: Antibacterial activity against KPC-2 producing Klebsiella pneumoniae isolate 209735 after 18 hrs in presence of BPL by CLSI broth microdilution method; conditions: isolate 209735, 18 h; summary of the method: as §1
[24] = system: Klebsiella pneumoniae; assay: Selectivity index, ratio of MIC for against KPC-2 producing Klebsiella pneumoniae isolate 209735 to MIC for against KPC-2 producing Klebsiella pneumoniae isolate 209735 in presence of BPL
[25] = system: Klebsiella pneumoniae; assay: Antibacterial activity against KPC-2 producing Klebsiella pneumoniae isolate 212232 after 18 hrs by CLSI broth microdilution method; conditions: isolate 212232, 18 h
[26] = system: Klebsiella pneumoniae; assay: Antibacterial activity against KPC-2 producing Klebsiella pneumoniae isolate 212232 after 18 hrs in presence of BPL by CLSI broth microdilution method; conditions: isolate 212232, 18 h; summary of the method: as §1
[27] = system: Klebsiella pneumoniae; assay: Selectivity index, ratio of MIC for against KPC-2 producing Klebsiella pneumoniae isolate 212232 to MIC for against KPC-2 producing Klebsiella pneumoniae isolate 212232 in presence of BPL
[28] = system: Klebsiella pneumoniae; assay: Antibacterial activity against KPC-2 producing Klebsiella pneumoniae isolate 212229 after 18 hrs by CLSI broth microdilution method; conditions: isolate 212229, 18 h
[29] = system: Klebsiella pneumoniae; assay: Antibacterial activity against KPC-2 producing Klebsiella pneumoniae isolate 212229 after 18 hrs in presence of BPL by CLSI broth microdilution method; conditions: isolate 212229, 18 h; summary of the method: as §1
[30] = system: Klebsiella pneumoniae; assay: Selectivity index, ratio of MIC for against KPC-2 producing Klebsiella pneumoniae isolate 212229 to MIC for against KPC-2 producing Klebsiella pneumoniae isolate 212229 in presence of BPL
[31] = system: Pseudomonas aeruginosa; assay: Antibacterial activity against IMP-4 producing Pseudomonas aeruginosa isolate 212886 after 18 hrs by CLSI broth microdilution method; conditions: isolate 212886, 18 h
[32] = system: Pseudomonas aeruginosa; assay: Antibacterial activity against IMP-4 producing Pseudomonas aeruginosa isolate 212886 after 18 hrs in presence of BPL by CLSI broth microdilution method; conditions: isolate 212886, 18 h; summary of the method: as §1
[33] = system: Pseudomonas aeruginosa; assay: Selectivity index, ratio of MIC for against IMP-4 producing Pseudomonas aeruginosa isolate 212886 to MIC for against IMP-4 producing Pseudomonas aeruginosa isolate 212886 in presence of BPL
[34] = system: Pseudomonas aeruginosa; assay: Antibacterial activity against IMP-4 producing Pseudomonas aeruginosa isolate 209471 after 18 hrs by CLSI broth microdilution method; conditions: isolate 209471, 18 h
[35] = system: Pseudomonas aeruginosa; assay: Antibacterial activity against IMP-4 producing Pseudomonas aeruginosa isolate 209471 after 18 hrs in presence of BPL by CLSI broth microdilution method; conditions: isolate 209471, 18 h; summary of the method: as §1
[36] = system: Pseudomonas aeruginosa; assay: Selectivity index, ratio of MIC for against IMP-4 producing Pseudomonas aeruginosa isolate 209471 to MIC for against IMP-4 producing Pseudomonas aeruginosa isolate 209471 in presence of BPL
[37] = system: Pseudomonas aeruginosa; assay: Antibacterial activity against IMP-4 producing Pseudomonas aeruginosa isolate 208247 after 18 hrs by CLSI broth microdilution method; conditions: isolate 208247, 18 h
[38] = system: Pseudomonas aeruginosa; assay: Antibacterial activity against IMP-4 producing Pseudomonas aeruginosa isolate 208247 after 18 hrs in presence of BPL by CLSI broth microdilution method; conditions: isolate 208247, 18 h; summary of the method: as §1
[39] = system: Pseudomonas aeruginosa; assay: Selectivity index, ratio of MIC for against IMP-4 producing Pseudomonas aeruginosa isolate 208247 to MIC for against IMP-4 producing Pseudomonas aeruginosa isolate 208247 in presence of BPL
[40] = system: Pseudomonas aeruginosa; assay: Antibacterial activity against IMP-4 producing Pseudomonas aeruginosa isolate 209321 after 18 hrs by CLSI broth microdilution method; conditions: isolate 209321, 18 h
[41] = system: Pseudomonas aeruginosa; assay: Antibacterial activity against IMP-4 producing Pseudomonas aeruginosa isolate 209321 after 18 hrs in presence of BPL by CLSI broth microdilution method; conditions: isolate 209321, 18 h; summary of the method: as §1
[42] = system: Pseudomonas aeruginosa; assay: Selectivity index, ratio of MIC for against IMP-4 producing Pseudomonas aeruginosa isolate 209321 to MIC for against IMP-4 producing Pseudomonas aeruginosa isolate 209321 in presence of BPL
[43] = system: Pseudomonas aeruginosa; assay: Antibacterial activity against IMP-4 producing Pseudomonas aeruginosa isolate 207272 after 18 hrs by CLSI broth microdilution method; conditions: isolate 207272, 18 h
[44] = system: Pseudomonas aeruginosa; assay: Antibacterial activity against IMP-4 producing Pseudomonas aeruginosa isolate 207272 after 18 hrs in presence of BPL by CLSI broth microdilution method; conditions: isolate 207272, 18 h; summary of the method: as §1
[45] = system: Pseudomonas aeruginosa; assay: Selectivity index, ratio of MIC for against IMP-4 producing Pseudomonas aeruginosa isolate 207272 to MIC for against IMP-4 producing Pseudomonas aeruginosa isolate 207272 in presence of BPL

Compound: CC(C)C(O/N=C(\C(=O)N[C@@H]1C(=O)N(S(=O)(=O)O)[C@@H]1COC(=O)c1ccc(O)c(O)c1Cl)c1csc(N)n1)c1cc(=O)c(O)cn1O (stereo not given in full)
- MIC [1]: 32 µg/mL (≈ 44.6 µM)
- Selectivity Index [2]: 2
- MIC [3]: > 64 µg/mL
- MIC [4]: 32 µg/mL (≈ 44.6 µM)
- MIC [5]: 16 µg/mL
- MIC [6]: > 64 µg/mL
- Selectivity Index [7]: 1 - 2
- MIC [8]: 16 µg/mL
- Selectivity Index [9]: 2
- MIC [10]: 32 µg/mL (≈ 44.6 µM)
- MIC [11]: 32 µg/mL
- Selectivity Index [12]: 1
- MIC [13]: 16 µg/mL (≈ 22.3 µM)
- MIC [14]: 8 µg/mL
- Selectivity Index [15]: 2
- MIC [16]: 16 µg/mL (≈ 22.3 µM)
- MIC [17]: 4 µg/mL
- Selectivity Index [18]: 4
- MIC [19]: 32 µg/mL (≈ 44.6 µM)
- MIC [20]: 4 µg/mL
- Selectivity Index [21]: 8
- MIC [22]: 32 µg/mL (≈ 44.6 µM)
- MIC [23]: 4 µg/mL
- Selectivity Index [24]: 8
- MIC [25]: 32 µg/mL (≈ 44.6 µM)
- MIC [26]: 4 µg/mL
- Selectivity Index [27]: 8
- MIC [28]: 32 µg/mL (≈ 44.6 µM)
- MIC [29]: 4 µg/mL
- Selectivity Index [30]: 8
- MIC [31]: > 64 µg/mL
- MIC [32]: > 64 µg/mL
- Selectivity Index [33]: 1 - 2
- MIC [34]: 64 µg/mL (≈ 89.2 µM)
- MIC [35]: 64 µg/mL
- Selectivity Index [36]: 1
- MIC [37]: > 64 µg/mL
- MIC [38]: > 64 µg/mL
- Selectivity Index [39]: 1 - 2
- MIC [40]: 64 µg/mL (≈ 89.2 µM)
- MIC [41]: 32 µg/mL
- Selectivity Index [42]: 2
- MIC [43]: > 64 µg/mL
- MIC [44]: > 64 µg/mL
- Selectivity Index [45]: 1 - 2

Compound: CC(C)C(O/N=C(\C(=O)N[C@@H]1C(=O)N(S(=O)(=O)O)[C@@H]1COC(=O)C1CN(C(=O)c2ccc(O)c(O)c2Cl)C1)c1csc(N)n1)c1cc(=O)c(O)cn1O (stereo not given in full)
- MIC [1]: 16 µg/mL (≈ 20 µM)
- Selectivity Index [2]: 8
- MIC [3]: > 64 µg/mL
- MIC [4]: 16 µg/mL (≈ 20 µM)
- MIC [5]: 2 µg/mL
- MIC [6]: 64 µg/mL
- Selectivity Index [7]: 1 - 8
- MIC [8]: 16 µg/mL
- Selectivity Index [9]: 1
- MIC [10]: 16 µg/mL (≈ 20 µM)
- MIC [11]: 8 µg/mL
- Selectivity Index [12]: 2
- MIC [13]: 8 µg/mL (≈ 10 µM)
- MIC [14]: 4 µg/mL
- Selectivity Index [15]: 2
- MIC [16]: > 64 µg/mL
- MIC [17]: 8 µg/mL
- Selectivity Index [18]: >8
- MIC [19]: > 64 µg/mL
- MIC [20]: 8 µg/mL
- Selectivity Index [21]: >8
- MIC [22]: > 64 µg/mL
- MIC [23]: 8 µg/mL
- Selectivity Index [24]: >8
- MIC [25]: > 64 µg/mL
- MIC [26]: 4 µg/mL
- Selectivity Index [27]: >16
- MIC [28]: > 64 µg/mL
- MIC [29]: 8 µg/mL
- Selectivity Index [30]: >8
- MIC [31]: > 64 µg/mL
- MIC [32]: > 64 µg/mL
- Selectivity Index [33]: 1 - 2
- MIC [34]: 64 µg/mL (≈ 80 µM)
- MIC [35]: 32 µg/mL
- Selectivity Index [36]: 2
- MIC [37]: 32 µg/mL (≈ 40 µM)
- MIC [38]: 32 µg/mL
- Selectivity Index [39]: 1
- MIC [40]: 64 µg/mL (≈ 80 µM)
- MIC [41]: 32 µg/mL
- Selectivity Index [42]: 2
- MIC [43]: 32 µg/mL (≈ 40 µM)
- MIC [44]: 16 µg/mL
- Selectivity Index [45]: 2
